Measured values published in ChEMBL document CHEMBL4043201, “Conjugates of 18β-glycyrrhetinic acid derivatives with 3-(1H-benzo[d]imidazol-2-yl)propanoic acid as Pin1 inhibitors displaying anti-prostate cancer ability” (Bioorg Med Chem, 2017).

Assays:
[1] = test system: LNCaP; test: Antiproliferative activity against human LNCAP cells assessed as inhibition of cell growth incubated for 96 hrs by MTT assay; type: functional
Summary of the method: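 MTT growth assay. Cells seeded at 2×10^4 per well and held 24 h at 37 °C under 5% CO2 before compound was added at a range of concentrations. Exposure lasted 96 h, then 2 mg/mL MTT was added for 4 h. Cells were dissolved in DMSO and absorbance read at 570 nm. Growth was taken as treated/untreated cell number. GI50 was derived from the inhibition ratios. Three independent experiments, mean reported.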

[2] = biological target: T1, Peptidyl-prolyl cis-trans isomerase NIMA-interacting 1 (Homo sapiens, UniProt Q13526); test: Inhibition of Pin1 (unknown origin) assessed as reduction in peptidyl-prolyl isomerase activity at 10 uM incubated for 30 mins using Suc-Ala-Glu-cis-Pro-Phe-4-nitroanilide substrate by protease coupled assay
T1 sequence (Q13526 whole entry): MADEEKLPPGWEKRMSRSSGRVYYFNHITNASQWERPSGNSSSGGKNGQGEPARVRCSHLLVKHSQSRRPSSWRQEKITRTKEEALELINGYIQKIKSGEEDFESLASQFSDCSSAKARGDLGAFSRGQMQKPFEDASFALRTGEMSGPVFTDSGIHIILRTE
Summary of the method: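 Commercial Pin1 in 35 mM HEPES pH 7.8 was pre-equilibrated with compound (DMSO solutions) for 30 min at 10 °C. Ice-cold chymotrypsin (stock 60 mg/mL in 0.001 M HCl) was added, then Suc-Ala-Glu-cis-Pro-Phe-4-nitroanilide in 0.47 mol/L LiCl/trifluoroethanol was added to start the reaction. Absorbance at 390 nm was monitored for 90 s at 10 °C.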

[3] = test system: PC-3; test: Antiproliferative activity against human PC3 cells assessed as inhibition of cell growth incubated for 96 hrs by MTT assay; type: functional; conditions: PC-3, 96 h
Summary of the method: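 PC-3 cells grown in RPMI1640 with 10% heat-inactivated FBS, seeded at 2×10^4 cells/well and kept 24 h at 37 °C in 5% CO2. Compounds were then added at various concentrations for 96 h. MTT (2 mg/mL) was added for a further 4 h, cells dissolved in DMSO, and A570 read. Growth was treated/untreated cell number, with GI50 calculated from inhibition ratios. Mean of three independent runs.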

[4] = biological target: T1, Peptidyl-prolyl cis-trans isomerase NIMA-interacting 1; test: Inhibition of Pin1 (unknown origin) assessed as reduction in peptidyl-prolyl isomerase activity incubated for 30 mins using Suc-Ala-Glu-cis-Pro-Phe-4-nitroanilide substrate by protease coupled assay
[5] = biological target: T1, Peptidyl-prolyl cis-trans isomerase NIMA-interacting 1; test: Inhibition of Pin1 in human PC3 cells assessed as reduction in Cyclin D1 protein level at 10 to 30 uM incubated for 24 hrs by Western blot method; type: cell-based
Summary of the method: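 PC-3 cells were treated 24 h with compound at 10, 20 or 30 μM, with DMSO as control. Cells were lysed in RIPA buffer with protease inhibitors, and 40 μg protein was run on 10% SDS-PAGE and blotted to nitrocellulose. Ponceau S was used as a loading check. Membranes were blocked in 5% milk and probed overnight at 4 °C with anti-cyclin D1 and β-actin, with secondary antibody 1 h at 37 °C. ECL detection.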

Q: Which GI50 [1] does the source give for `CC1(C)C(=O)CC[C@]2(C)[C@H]3CC=C4[C@@H]5C[C@@](C)(C(=O)OCCCn6c(CCC(=O)O)nc7ccccc76)CC[C@]5(C)CC[C@@]4(C)[C@]3(C)CC[C@@H]12` here?
A: 19.7 µM

Q: And the inhibition [2]?
A: 98%

Q: And the GI50 [3]?
A: 13 µM

Q: What about the IC50 [4] of the same compound?
A: 3.8 µM

Q: How did the inhibition [2] turn out when `O=C1C=CC(=O)c2c(O)cccc21` [JUGLONE] was run?
A: 44%

Q: What about the GI50 [3] of the same compound?
A: 4.77 µM

Q: And the IC50 [4]?
A: 10.8 µM

Q: `O=C(O)CCc1nc2ccccc2[nH]1` [PROCODAZOLE] was tested. Which GI50 [1] did it give?
A: > 50 µM

Q: And the inhibition [2]?
A: 23%

Q: And the GI50 [3]?
A: > 50 µM

Q: Which results are given for `CC1(C)C(=O)CC[C@]2(C)[C@H]3C(=O)C=C4[C@@H]5C[C@@](C)(C(=O)NCCn6c(CCC(=O)O)nc7ccccc76)CC[C@]5(C)CC[C@@]4(C)[C@]3(C)CC[C@@H]12`?
A: GI50 [1]: > 50 µM; inhibition [2]: 38%; GI50 [3]: > 50 µM; IC50 [4]: > 10 µM

Q: `CC1(C)[C@@H](O)CC[C@]2(C)[C@H]3C(=O)C=C4[C@@H]5C[C@@](C)(C(=O)OCCn6c(CCC(=O)O)nc7ccccc76)CC[C@]5(C)CC[C@@]4(C)[C@]3(C)CC[C@@H]12` was tested. Which GI50 [1] did it give?
A: > 50 µM

Q: What about the inhibition [2] of the same compound?
A: 60%

Q: What about the GI50 [3] of the same compound?
A: > 50 µM

Q: For `CC(=O)O[C@H]1CC[C@]2(C)[C@H]3C(=O)C=C4[C@@H]5C[C@@](C)(C(=O)NCCCn6c(CCC(=O)O)nc7ccccc76)CC[C@]5(C)CC[C@@]4(C)[C@]3(C)CC[C@H]2C1(C)C`, which GI50 [1] is on record?
A: > 50 µM

Q: And the inhibition [2]?
A: 50%

Q: And the GI50 [3]?
A: > 50 µM

Q: `COC(=O)[C@@]1(C)CC[C@]2(C)CC[C@]3(C)C(=CC(=O)[C@@H]4[C@@]5(C)CC[C@H](OC(=O)CCn6c(CCC(=O)O)nc7ccccc76)C(C)(C)[C@@H]5CC[C@]43C)[C@@H]2C1` was tested. Which GI50 [1] did it give?
A: 26.6 µM

Q: What about the inhibition [2] of the same compound?
A: 88%

Q: What about the GI50 [3] of the same compound?
A: 16.1 µM

Q: Which results are given for `CC1(C)[C@@H](O)CC[C@]2(C)[C@H]3CC=C4[C@@H]5C[C@@](C)(C(=O)OCCCn6c(CCC(=O)O)nc7ccccc76)CC[C@]5(C)CC[C@@]4(C)[C@]3(C)CC[C@@H]12`?
A: GI50 [1]: 42.7 µM; inhibition [2]: 100%; GI50 [3]: 25.6 µM; IC50 [4]: 2.82 µM

Q: For `CC(=O)O[C@H]1CC[C@]2(C)[C@H]3C(=O)C=C4[C@@H]5C[C@@](C)(C(=O)OCCn6c(CCC(=O)O)nc7ccccc76)CC[C@]5(C)CC[C@@]4(C)[C@]3(C)CC[C@H]2C1(C)C`, which GI50 [1] is on record?
A: 24.4 µM

Q: What about the inhibition [2] of the same compound?
A: 100%

Q: And the GI50 [3]?
A: 27.4 µM

Q: What about the IC50 [4] of the same compound?
A: 1.06 µM

Q: Which results are given for `CC1(C)C(=O)CC[C@]2(C)[C@H]3C(=O)C=C4[C@@H]5C[C@@](C)(C(=O)OCCn6c(CCC(=O)O)nc7ccccc76)CC[C@]5(C)CC[C@@]4(C)[C@]3(C)CC[C@@H]12`?
A: GI50 [1]: 48.9 µM; inhibition [2]: 63%; GI50 [3]: 39.9 µM

Q: For `CC1(C)[C@@H](O)CC[C@]2(C)[C@H]3C(=O)C=C4[C@@H]5C[C@@](C)(C(=O)OCCCn6c(CCC(=O)O)nc7ccccc76)CC[C@]5(C)CC[C@@]4(C)[C@]3(C)CC[C@@H]12`, which GI50 [1] is on record?
A: > 50 µM

Q: What about the inhibition [2] of the same compound?
A: 40%

Q: What about the GI50 [3] of the same compound?
A: > 50 µM

Q: What about the IC50 [4] of the same compound?
A: > 10 µM

Q: Which GI50 [1] does the source give for `CC(=O)O[C@H]1CC[C@]2(C)[C@H]3C(=O)C=C4[C@@H]5C[C@@](C)(C(=O)NCCn6c(CCC(=O)O)nc7ccccc76)CC[C@]5(C)CC[C@@]4(C)[C@]3(C)CC[C@H]2C1(C)C` here?
A: > 50 µM

Q: And the inhibition [2]?
A: 27%

Q: What about the GI50 [3] of the same compound?
A: > 50 µM

Q: What about the IC50 [4] of the same compound?
A: > 10 µM

Q: Which GI50 [1] does the source give for `CC1(C)C(=O)CC[C@]2(C)[C@H]3CC=C4[C@@H]5C[C@@](C)(C(=O)OCCn6c(CCC(=O)O)nc7ccccc76)CC[C@]5(C)CC[C@@]4(C)[C@]3(C)CC[C@@H]12` here?
A: 25.8 µM

Q: What about the inhibition [2] of the same compound?
A: 69%

Q: And the GI50 [3]?
A: 18.4 µM

Q: Which inhibition [2] does the source give for `CC1(C)[C@@H](O)CC[C@]2(C)[C@H]3C(=O)C=C4[C@@H]5C[C@@](C)(C(=O)O)CC[C@]5(C)CC[C@@]4(C)[C@]3(C)CC[C@@H]12` [ENOXOLONE] here?
A: 34%

Q: What about the GI50 [3] of the same compound?
A: 95.7 µM

Q: What about the IC50 [4] of the same compound?
A: > 10 µM

Q: For `CC1(C)C(=O)CC[C@]2(C)[C@H]3C(=O)C=C4[C@@H]5C[C@@](C)(C(=O)NCCCn6c(CCC(=O)O)nc7ccccc76)CC[C@]5(C)CC[C@@]4(C)[C@]3(C)CC[C@@H]12`, which GI50 [1] is on record?
A: > 50 µM

Q: And the inhibition [2]?
A: 28%

Q: And the GI50 [3]?
A: > 50 µM

Q: And the IC50 [4]?
A: > 10 µM

Q: Which GI50 [1] does the source give for `CC(=O)O[C@H]1CC[C@]2(C)[C@H]3C(=O)C=C4[C@@H]5C[C@@](C)(C(=O)OCCCn6c(CCC(=O)O)nc7ccccc76)CC[C@]5(C)CC[C@@]4(C)[C@]3(C)CC[C@H]2C1(C)C` here?
A: 15.5 µM

Q: And the inhibition [2]?
A: 100%

Q: What about the GI50 [3] of the same compound?
A: 11.8 µM

Q: And the IC50 [4]?
A: 1.33 µM

Q: Which results are given for `CC1(C)C(=O)CC[C@]2(C)[C@H]3C(=O)C=C4[C@@H]5C[C@@](C)(C(=O)OCCCn6c(CCC(=O)O)nc7ccccc76)CC[C@]5(C)CC[C@@]4(C)[C@]3(C)CC[C@@H]12`?
A: GI50 [1]: 29.3 µM; inhibition [2]: 77%; GI50 [3]: 35.6 µM

Q: Which results are given for `CC1(C)[C@@H](O)CC[C@]2(C)[C@H]3CC=C4[C@@H]5C[C@@](C)(C(=O)OCCn6c(CCC(=O)O)nc7ccccc76)CC[C@]5(C)CC[C@@]4(C)[C@]3(C)CC[C@@H]12`?
A: GI50 [1]: > 50 µM; inhibition [2]: 54%; GI50 [3]: > 50 µM

Q: With `COC(=O)[C@@]1(C)CC[C@]2(C)CC[C@]3(C)C(=CC(=O)[C@@H]4[C@@]5(C)CC[C@H](OC(=O)Cn6c(CCC(=O)O)nc7ccccc76)C(C)(C)[C@@H]5CC[C@]43C)[C@@H]2C1` as the compound, how does the GI50 [1] read?
A: 13.2 µM

Q: And the inhibition [2]?
A: 100%

Q: What about the inhibition [5] of the same compound?
A: Dose-dependent effect

Q: What about the GI50 [3] of the same compound?
A: 7.8 µM

Q: What about the IC50 [4] of the same compound?
A: 1.07 µM

Q: For `CC(=O)O[C@H]1CC[C@]2(C)[C@H]3CC=C4[C@@H]5C[C@@](C)(C(=O)OCCn6c(CCC(=O)O)nc7ccccc76)CC[C@]5(C)CC[C@@]4(C)[C@]3(C)CC[C@H]2C1(C)C`, which GI50 [1] is on record?
A: 13.3 µM

Q: And the inhibition [2]?
A: 94%

Q: And the GI50 [3]?
A: 10.9 µM

Q: And the IC50 [4]?
A: 4.79 µM
